The values below come from ChEMBL document CHEMBL2169757, “Discovery, synthesis, and biological evaluation of a novel group of selective inhibitors of filoviral entry” (J Med Chem, 2011).

Each structure is given as a SMILES string. The source made the active and inactive calls. The rule behind the calls is not given here.

As a reminder, the IC50 is the point on the concentration scale where inhibition reaches its midpoint. What is called inhibition is the percentage by which the read-out fell short of the control.

Holding throughout (assay type): cell-based
The test system of data set [1] is 293T. Put plainly: Inhibition of compound-pretreated Ebolavirus GP pseudotyped in HIV virions infected in human 293T cells assessed as viral-cell entry at 60 uM after 48 hrs by luciferase gene assay relative to DMSO-treated control. Further details: scale not given: the % may be the effect or the level left. The following applies: Zaire ebolavirus. Summed up: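 Ebola GP-pseudotyped HIV luciferase virions were mixed with compound (60 μM final) before infecting 293T cells. Medium was changed after overnight incubation, and luciferase was read from lysates at 48 h. Result is % infectivity relative to DMSO vehicle (0.1~0.2% final).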

Data set [2] relates to HEK-293T. Put plainly: Cytotoxicity against human 293T cells infected with Ebolavirus GP pseudotyped in HIV virions assessed as effect on cell growth at 60 uM. Summed up:
(§1)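 Compounds at 60 μM final were mixed with Ebola GP-pseudotyped HIV luciferase virions and added to 293T cells. Cell morphology and growth were checked by light microscopy at 24 and 48 h post-infection. Vehicle was DMSO at 0.1~0.2% final.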

Data set [3] deals with HEK-293T. Briefly: Cytotoxicity against human 293T cells infected with Ebolavirus GP pseudotyped in HIV virions assessed as effect on cell morphology at 60 uM. In a few lines:
as §1

Data set [4] is described as follows: (§2) Inhibition of compound-pretreated Ebolavirus GP pseudotyped in HIV virions infected in human 293T cells assessed as inhibition of viral-cell entry after 48 hrs by luciferase gene assay relative to DMSO-treated control. The following applies: Zaire ebolavirus, HEK-293T. In a few lines: (§3)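 Pseudotypes were briefly preincubated with compound at room temperature, then added to 293T or HeLa cells seeded the day before. Medium was replaced after overnight incubation, and cells were lysed at 48 h for firefly luciferase reading. Single point was 30 μM; curves spanned 3.75–120 or 3.75–60 μM. Infectivity was taken as % of DMSO control, from 3–5 independent experiments.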

In data set [5] the test system is 293T. The data set is described as §2. As to conditions: Zaire ebolavirus. In a few lines:
as §3

Data set [6] has as its system 293T. Briefly: Inhibition of compound-pretreated VSV GP pseudotyped in HIV virions infected in human 293T cells assessed as inhibition of viral-cell entry after 48 hrs by luciferase gene assay relative to DMSO-treated control. As to conditions: Vesicular stomatitis virus.
Data set [7] in a line: (§4) Inhibition of compound-pretreated Ebolavirus GP pseudotyped in HIV virions infected in human HeLa cells assessed as inhibition of viral-cell entry after 48 hrs by luciferase gene assay relative to DMSO-treated control. The following applies: Zaire ebolavirus. Summed up:
as §3

Data set [8] relates to HeLa. Described as §4. The following applies: Zaire ebolavirus. In a few lines:
as §3

Data set [9] has as its system 293T. Briefly: Inhibition of compound-pretreated Marburg GP pseudotyped in HIV virions infected in human 293T cells assessed as inhibition of viral-cell entry at 60 uM after 48 hrs by luciferase gene assay relative to DMSO-treated control. As to conditions: Marburgvirus. In a few lines: (§5)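 HIV luciferase virions pseudotyped with Marburg GP (Lake Victoria) were preincubated with compound (60 μM final), then added to 293T, HeLa or A549 cells. Medium was replaced after overnight incubation, and lysates were read for luciferase at 48 h. Values are % of DMSO control, mean ± standard error of three independent experiments.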

Data set [10] has as its system HeLa. Briefly: Inhibition of compound-pretreated VSV GP pseudotyped in HIV virions infected in human HeLa cells assessed as inhibition of viral-cell entry after 48 hrs by luciferase gene assay relative to DMSO-treated control. The following applies: Vesicular stomatitis virus.
Another data set concerns A549. Briefly: Inhibition of compound-pretreated Marburg GP pseudotyped in HIV virions infected in human A549 cells assessed as inhibition of viral-cell entry at 60 uM after 48 hrs by luciferase gene assay relative to DMSO-treated control. As to conditions: Marburgvirus. In a few lines: as §5
Data set [11] concerns HeLa. Briefly: Inhibition of compound-pretreated Marburg GP pseudotyped in HIV virions infected in human HeLa cells assessed as inhibition of viral-cell entry at 60 uM after 48 hrs by luciferase gene assay relative to DMSO-treated control. The following applies: Marburgvirus. In a few lines: as §5
In data set [12] the test system is HEK-293T. Briefly: Cytotoxicity against human 293T cells infected with Ebolavirus GP pseudotyped in HIV virions assessed as cell death at 60 uM. In a few lines: as §1
In data set [13] the test system is 293T. Briefly: Inhibition of compound-pretreated VSV GP pseudotyped in HIV virions infected in human 293T cells assessed as inhibition of viral-cell entry at 120 uM after 48 hrs by luciferase gene assay relative to DMSO-treated control. The following applies: Vesicular stomatitis virus.
Data set [14] relates to HeLa. Briefly: Inhibition of compound-pretreated VSV GP pseudotyped in HIV virions infected in human HeLa cells assessed as inhibition of viral-cell entry at 120 uM after 48 hrs by luciferase gene assay relative to DMSO-treated control. The following applies: Vesicular stomatitis virus.
Data set [15] has as its system 293T. Briefly: Inhibition of compound-pretreated Ebolavirus GP pseudotyped in HIV virions infected in human 293T cells assessed as inhibition of viral-cell entry at 30 uM after 48 hrs by luciferase gene assay relative to DMSO-treated control. The following applies: Zaire ebolavirus. Summed up:
as §3

The test system of data set [16] is HeLa. Put plainly: Inhibition of compound-pretreated Ebolavirus GP pseudotyped in HIV virions infected in human HeLa cells assessed as inhibition of viral-cell entry at 30 uM after 48 hrs by luciferase gene assay relative to DMSO-treated control. The following applies: Zaire ebolavirus. In a few lines: as §3

As for `COc1ccc(-c2cc(CNC(=O)[C@H](CC(=O)OCc3ccccc3)NC(=O)OC(C)(C)C)on2)cc1`, the Activity with 293T [1] stood at 118%.
As to `COc1ccc(-c2cc(CNC(=O)[C@H](Cc3ccccc3)NC(=O)OC(C)(C)C)on2)cc1`, the Activity in the data set on 293T [1] was found to be 188%.
Consider `CCN(CC)CC(=O)NCc1cc(-c2ccc(Br)cc2)no1`, for which the Activity in the data set on 293T [1] turned out to be 30%.
Still for that read-out and setting: then `CCN(CC)CC(=O)NCc1cc(-c2ccc(OC)c(I)c2)no1`, with 4%; and `CCN(CC)CC(=O)NCc1cn(-c2ccccc2[N+](=O)[O-])nn1`, with 66%.
As to `CCN(CC)CC(=O)NCc1cc(-c2ccc(C)cc2)no1`, the Activity entry is “Non-toxic” in the data set on HEK-293T [2], “Non-toxic” in the data set with HEK-293T [3] and 381% in the data set with 293T [1].
In the case of `CCN(CC)CC(=O)NCc1cn(-c2ccccc2)nn1`, the Activity in the data set on 293T [1] was 46%.
On the same count and under the same terms, then `COc1ccc(-c2cc(CNC(=O)OCC(C)C)on2)cc1`, with 118%; and `COc1ccc(-c2cc(CNC(=O)[C@@H](NC(=O)OCc3ccccc3)C(C)C)on2)cc1`, with 220%; and `CCN(CC)CC(=O)NCc1cc(-c2ccccc2)no1`, with 181%.
With `CCN(CC)CC(=O)NCc1cn(-c2c(Cl)cc(Cl)cc2Cl)nn1`, the Activity in the data set on 293T [1] turned out to be 33%.
Consider `CCN(CC)CC(=O)NCc1cc(-c2ccco2)no1`, for which, in the data set on 293T [1], the Activity was 77%.
Still for that read-out and setting: then `CCN(CC)CC(=O)NCc1cn(-c2cccc(OC)c2)nn1`, with 90%.
Consider `CCN(CC)CC(=O)NCc1cn(-c2ccc(I)cc2)nn1`, for which the IC50 in data set [4] and in data set [7] was 5 µM in each case. Besides, the inhibition result is “Dose-dependent effect” with 293T [5], “Dose-dependent effect” in the data set on HeLa [8], > 90% in the data set on A549 and > 90% in the data set with HeLa [11]. For the same molecule, the inhibition result in the data set with 293T [6] and in the data set with HeLa [10] was “inactive” each time. In the data set with 293T [1], the Activity came to 4%. For the same molecule, the inhibition result with 293T [9] was “Active”.
Regarding `CCN(CC)CC(=O)NCc1cc(-c2ccc(O)cc2)no1`, the Activity with 293T [1] is 132%.
As for `O=C(CBr)NCc1cc(-c2ccc(Br)cc2)no1`, the Activity result with HEK-293T [12] is listed as “Toxic”.
As to `CCN(CC)CC(=O)NCc1cc(-c2ccccc2OC)no1`, the Activity in the data set on 293T [1] came to 87%.
On to `CCN(CC)CC(=O)NCc1cn(-c2ccccc2Br)nn1`, for which, in the data set with 293T [1], the Activity is 19%.
The same measure, in the same setting: then `CCN(CC)CC(=O)NCc1cn(Cc2ccccc2)nn1`, with 35%; and `CCC(=O)NCc1cc(-c2ccc(Br)cc2)no1`, with 99%; and `COc1ccc(-c2cc(CNC(=O)CNC(=O)OCc3ccccc3)on2)cc1`, with 148%.
Same read-out and setting: for `CCCc1cc(CNC(=O)CN(CC)CC)on1` the value was 102%; for `COc1ccc(-c2cc(CNC(=O)[C@@H](NC(=O)OCc3ccccc3)C3CCCN3C(=O)OCc3ccccc3)on2)cc1` (stereo not given in full), 254%; for `O=C(NCc1cc(-c2ccc(Br)cc2)no1)c1ccccc1`, 82%.
On the same count and under the same terms, then `CCN(CC)CC(=O)NCc1cc(-c2ccc(OC)c(OC)c2)no1`, with 160%; and `CC(C)C(=O)NCc1cc(-c2ccc(Br)cc2)no1`, with 116%; and `CCN(CC)CC(=O)NCc1cc(-c2c(F)c(F)c(F)c(F)c2F)no1`, with 52%.
`CCN(CC)CC(=O)NCc1cn(-c2ccc(Cl)cc2)nn1`: the Activity in the data set with 293T [1] amounted to 105%.
On to `CCN(CC)CC(=O)NCc1cc(-c2c(C)cccc2C)no1`, for which the Activity in the data set on 293T [1] was 59%.
On the same count and under the same terms, then `CCN(CC)CC(=O)NCc1cn(-c2ccc(Br)cc2)nn1`, with 18%.
On the same count and under the same terms, then `CCN(CC)CC(=O)NCc1cn(-c2ccc(OC)cc2[N+](=O)[O-])nn1`, with 92%.
As to `CCN(CC)CC(=O)NCc1cc(-c2ccc(OC)cc2)no1`, the IC50 in [4] and in data set [7] was 30 µM each time. Besides, the inhibition result with 293T [5] was “Dose-dependent effect”; in the data set with HeLa [8] it was “Dose-dependent effect”; in the data set on 293T [15] it was > 50%; in the data set with 293T [9] it was 20%; in the data set with A549, 20%; in the data set with HeLa [11], 20%. In addition, in the data set with HeLa [16], the inhibition is > 50%. The inhibition entry with 293T [13] and in the data set with HeLa [14] was “inactive” throughout. Also, the Activity in the data set on 293T [1] worked out at 56%.
Take `CC(=O)NCc1cc(-c2ccc(Br)cc2)no1`: the Activity result in the data set on HEK-293T [2] was “Non-toxic”; with HEK-293T [3], “Non-toxic”; in the data set on 293T [1], 105%.
For the molecule `CCN(CC)CC(=O)NCc1cc(-c2cccc(OC)c2)no1`, the IC50 in [4] and in [7] was 10 µM throughout. Further, the inhibition entry in the data set with 293T [5] and with HeLa [8] was “Dose-dependent effect” in each case. The inhibition result with 293T [6] and in the data set with HeLa [10] was “inactive” each time. Further, the Activity in the data set with 293T [1] was 4%.
Regarding `CCN(CC)CC(=O)NCc1cc(-c2ccc(Cl)cc2)no1`, the Activity with 293T [1] came to 17%.
Turning to `O=C1NC2(CCCC2)C(COc2ccccc2)O1` (stereo not given), the inhibition entry in the data set on 293T [13] and in the data set with HeLa [14] was “Active” in each case.
As for `CCN(CC)CC(=O)NCc1cc(-c2ccc([N+](=O)[O-])cc2)no1`, the Activity in the data set with 293T [1] is 30%.
The same measure, in the same setting: for `CCN(CC)CC(=O)NCc1cn(-c2cccc(I)c2)nn1` the value was 111%; for `COc1ccc(-c2cc(CNC(=O)CBr)on2)cc1`, 121%; for `CCN(CC)CC(=O)NCc1cc(-c2cccc([N+](=O)[O-])c2)no1`, 37%.
In the case of `CCCCCCCn1cc(CNC(=O)CN(CC)CC)nn1`, the Activity with 293T [1] was 60%.
Turning to `CCN(CC)CC(=O)NCc1cc(-c2ccc(C(F)(F)F)cc2)no1`, the Activity in the data set on 293T [1] worked out at 24%.
`CCN(CC)CC(=O)NCc1cc(-c2ccc(I)cc2)no1`: the IC50 in [4] and in data set [7] was 2.5 µM each time. For the same molecule, the inhibition entry in the data set on 293T [5] and in the data set on HeLa [8] was “Dose-dependent effect” throughout. Also, the inhibition entry in the data set on 293T [6] and in the data set on HeLa [10] was “inactive” each time. The Activity with 293T [1] worked out at 6%. The inhibition result in the data set on 293T [9], in the data set with A549 and in the data set with HeLa [11] was “Active” in each case.
Consider `COc1ccc(-c2cc(CNC(=O)[C@@H](N)Cc3ccccc3)on2)cc1`, for which the Activity in the data set with 293T [1] is 106%.
The same measure, in the same setting: then `CCN(CC)CC(=O)NCc1cn(-c2ccc(OC)cc2)nn1`, with 58%.
As to `CCN(CC)CC(=O)NCc1cn(-c2c(Br)cc(Br)cc2Br)nn1`, the IC50 in [4] and in data set [7] was 5 µM each time. Also, the inhibition result in the data set with 293T [5] and with HeLa [8] was “Dose-dependent effect” throughout. The inhibition result in the data set on 293T [6] and in the data set with HeLa [10] was “inactive” in each case. The Activity in the data set with 293T [1] stood at 3%.
For `COc1ccc(-c2cc(CNC(=O)[C@H](CS)NC(C)=O)on2)cc1`, the Activity result is “Non-toxic” with HEK-293T [2], “Non-toxic” in the data set on HEK-293T [3] and 421% in the data set on 293T [1].
